In ChEMBL document CHEMBL1122273, “5-sulfamoylorthanilic acids, a sulfonamide series with salidiuretic activity” (J Med Chem, 1983):
Active and inactive are the calls of the source. The rule behind the calls is not given here.

Legend:
[1] = It is the ratio, measured as saluretic activity in the dog as concentration of Cl- in urinary excretion (dose 1.56 mg/Kg, po) to that of (Na+)+(K+); format: functional, Urine
How it was run: (§1)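 Trained male beagles, fasted 24 h with tap water ad libitum. Bladder emptied by catheter, then 20 mL/kg tap water by stomach tube, with 4 mL/kg water at each hourly catheterization up to 8 h. The first 2 h of urine served as control. Oral dosing came after the second catheterization, and 1–6 h urine was pooled. Na⁺ and K⁺ were measured by flame photometry, Cl⁻ argentometrically, in mequiv/kg.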

Canis familiaris [2] = assay: Saluretic activity in the dog measured as concentration of Na+ in urinary excretion (2 animals/dose) at (dose 1.56 mg/Kg, po); format: functional, Canis lupus familiaris, Urine
How it was run: (§2)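 Male beagles trained to rest on a table and to accept stomach tube and catheter. Food withdrawn 24 h before, tap water ad libitum. Bladder emptied by catheter, then 20 mL/kg tap water by stomach tube. Catheterized hourly up to 8 h with 4 mL/kg water orally each time; first 2 h urine served as control. Oral dosing after second catheterization. Pooled 1–6 h urine; Na⁺/K⁺ by flame photometry, Cl⁻ argentometrically.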

Rattus norvegicus [3] = species: Rattus norvegicus; assay: Diuretic activity in the rats, determined by a modified Lipschitz test; format: functional, Urine
How it was run: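 Modified Lipschitz test: rats deprived of water 24 h, grouped in threes of similar weight in diuresis funnels. Oral dose of 50 mg/kg, suspended in 2% starch solution, by stomach tube.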

Canis familiaris [4] = assay: Diuretic activity in the dog (2 animals/dose) at (dose 1.56 mg/Kg), when administered perorally; format: functional, Canis lupus familiaris, Urine; how it was run: as §1
Canis familiaris [5] = assay: Saluretic activity in the dog measured as concentration of Cl - in urinary excretion (2 animals/dose) at (dose 1.56 mg/Kg, po); format: functional, Canis lupus familiaris, Urine
How it was run: (§3)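 Male beagles trained to the procedures, food withdrawn 24 h before, tap water ad libitum. Bladder emptied by catheter, then 20 mL/kg tap water by stomach tube, plus 4 mL/kg orally at each hourly catheterization up to 8 h. The first 2 h of urine served as control. Compound given orally after the second catheterization. Urine from 1–6 h post-dose pooled; Na⁺ and K⁺ by flame photometry, Cl⁻ argentometrically, in mequiv/kg.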

Canis familiaris [6] = assay: Saluretic activity in the dog measured as concentration of K+ in urinary excretion (2 animals/dose) at (dose 1.56 mg/Kg, po); format: functional, Canis lupus familiaris, Urine; how it was run: as §2
Rattus norvegicus [7] = species: Rattus norvegicus; assay: Saluretic activity in the rat measured as concentration of chloride in urine; format: functional
How it was run: (§4)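 Rats deprived of food 24 h, water ad libitum, dosed 50 mg/kg by stomach tube as suspension in 2% starch, no extra water load. Groups of three in diuresis funnels; urine over first 5 h collected. Na⁺ and K⁺ by flame photometry, Cl⁻ argentometrically; expressed as mequiv/kg.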

[8] = It is the ratio, measured as saluretic activity in the dog as concentration of Na+ in urinary excretion (dose 1.56 mg/Kg, po) to that of K; format: functional, Urine; how it was run: as §1
Rattus norvegicus [9] = species: Rattus norvegicus; assay: Saluretic activity in the rat measured as concentration of Na+ in urine; format: functional; how it was run: as §4
Rattus norvegicus [10] = species: Rattus norvegicus; assay: Saluretic activity in the rat measured as concentration of K+ in urine; format: functional; how it was run: as §4
Canis familiaris [11] = assay: Saluretic activity in the dog measured as concentration of Na+ in urinary excretion (2 animals/dose) at (dose 1.56 mg/Kg, perorally); format: functional, Canis lupus familiaris, Urine; how it was run: as §2
[12] = It is the ratio, measured as saluretic activity in the dog as concentration of Na+ in urinary excretion (dose 1.56 mg/Kg, perorally) to that of K; format: functional, Urine; how it was run: as §1
Canis familiaris [13] = assay: Saluretic activity in the dog measured as concentration of K+ in urinary excretion (2 animals/dose) at (dose 1.56 mg/Kg, perorally); format: functional, Canis lupus familiaris, Urine; how it was run: as §3
Canis familiaris [14] = assay: Saluretic activity in the dog measured as concentration of Cl - in urinary excretion (2 animals/dose) at (dose 1.56 mg/Kg, perorally); format: functional, Canis lupus familiaris, Urine; how it was run: as §3
[15] = It is the ratio, measured as saluretic activity in the dog as concentration of Cl- in urinary excretion (dose 1.56 mg/Kg, perorally) to that of (Na+)+(K+); format: functional, Urine; how it was run: as §1
Canis familiaris [16] = assay: Salidiuretic activity on the basis of the 1.56 mg/Kg perorally dog assay; compound was found to be active; format: functional, organism-based; details: Canis lupus familiaris; Urine
Rattus norvegicus [17] = assay: Salidiuretic activity on the basis of the 50 mg/kg perorally rat assay; NA means inactive; details: Urine
Canis familiaris [18] = assay: Salidiuretic activity on the basis of the 1.56 mg/Kg perorally in dog assay; compound is found to be highly active.; format: functional, organism-based; details: Canis lupus familiaris; Urine
Rattus norvegicus [19] = assay: Salidiuretic activity on the basis of the 50 mg/kg perorally in rat assay; compound is found to be highly active.; details: Urine
Rattus norvegicus [20] = assay: Salidiuretic activity on the basis of the 50 mg/kg po rat assay; Compound is found to be modetately active; format: functional, organism-based; set-up: dose 50 mg/kg; details: Urine
Canis familiaris [21] = assay: Sailuric activity in the dog measured as concentration of K+ in urinary excretion (2 animals/dose) at (dose 1.56 mg/Kg, po); format: functional, Canis lupus familiaris, Urine; how it was run: as §3
Canis familiaris [22] = assay: Salidiuretic activity on the basis of the 1.56 mg/Kg po dog assay; compound is found to be active; format: functional, organism-based; details: Canis lupus familiaris; Urine
Canis familiaris [23] = assay: Sailuric activity in the dog measured as concentration of Cl - in urinary excretion (2 animals/dose) at (dose 1.56 mg/Kg, po); format: functional, Canis lupus familiaris, Urine; how it was run: as §3
Canis familiaris [24] = assay: Salidiuretic activity on the basis of the 1.56 mg/Kg po dog assay; compound was found to be active; format: functional, organism-based; details: Canis lupus familiaris; Urine
Rattus norvegicus [25] = assay: Salidiuretic activity on the basis of the 50 mg/kg po rat assay; compound was found to be active; format: functional, organism-based; set-up: dose 50 mg/kg; details: Urine
Rattus norvegicus [26] = assay: Salidiuretic activity on the basis of the 50 mg/kg perorally rat assay; compound was found to be highly active; format: functional, organism-based; set-up: dose 50 mg/kg; details: Urine
Canis familiaris [27] = assay: Salidiuretic activity on the basis of the 1.56 mg/Kg perorally dog assay; compound was found to be highly active; format: functional, organism-based; details: Canis lupus familiaris; Urine
Canis familiaris [28] = assay: Salidiuretic activity on the basis of the 1.56 mg/Kg po dog assay; Compound was highly active; format: functional, organism-based; details: Canis lupus familiaris; Urine
Rattus norvegicus [29] = assay: Salidiuretic activity on the basis of the 50 mg/kg po rat assay; Compound was moderately active active; format: functional, organism-based; set-up: dose 50 mg/kg; details: Urine
Rattus norvegicus [30] = assay: Salidiuretic activity on the basis of the 50 mg/kg po rat assay; compound was active; format: functional, organism-based; set-up: dose 50 mg/kg; details: Urine
Canis familiaris [31] = assay: Salidiuretic activity on the basis of the 1.56 mg/Kg po dog assay; compound was moderately active; format: functional, organism-based; details: Canis lupus familiaris; Urine
Rattus norvegicus [32] = assay: Salidiuretic activity on the basis of the 50 mg/kg po rat assay; Compound was active; details: Urine
[33] = It is the ratio, measured as saluretic activity in the dog as concentration of Cl- in urinary excretion (dose 1.56 mg/Kg, po) to that of (Na++K+); format: functional, Urine; how it was run: as §1
Canis familiaris [34] = assay: Salidiuretic activity on the basis of the 1.56 mg/Kg perorally dog assay; Compound was highly active; format: functional, organism-based; details: Canis lupus familiaris; Urine
Rattus norvegicus [35] = assay: Salidiuretic activity on the basis of the 50 mg/kg perorally rat assay; Compound was highly active; format: functional, organism-based; set-up: dose 50 mg/kg; details: Urine

Compound | Ratio [1] | Saluretic activity (Canis familiaris [2]) [m equiv 6hr-1 kg-1] | Diuretic activity (Rattus norvegicus [3]) [mL/kg] | Diuretic activity (Canis familiaris [4]) [ml kg-1 6hr-1] | Saldiuretic activity (Canis familiaris [5]) [m equiv 6hr-1 kg-1] | Saldiuretic activity (Canis familiaris [6]) | Saluretic activity (Rattus norvegicus [7]) [m equiv 5hr-1 kg-1] | Ratio [8] | Saluretic activity (Rattus norvegicus [9]) [m equiv 5hr-1 kg-1] | Saluretic activity (Rattus norvegicus [10]) [m equiv 5hr-1 kg-1] | also measured
NS(=O)(=O)c1cc(S(=O)(=O)[O-])c(NCc2ccco2)cc1SC1CCCCC1.[K+] | 0.95 | 0.27 | 0.8 | 32.6 | 0.32 | 0.07 m equiv 6hr-1 kg-1 | 1.9 | 3.9 | 1.4 | 0.5 | 
NS(=O)(=O)c1cc(S(=O)(=O)[O-])c(NCCc2ccco2)cc1Oc1ccccc1.[K+] |  |  | 1.2 | 35.2 |  |  | 0.9 |  | 0.6 | 0.7 | Saluretic activity (Canis familiaris [11]): 0.89 m equiv 6hr-1 kg-1; Ratio [12]: 4.2; Saluretic activity (Canis familiaris [13]): 0.21 m equiv 6hr-1 kg-1; Saldiuretic activity (Canis familiaris [14]): 1.18 m equiv 6hr-1 kg-1; Ratio [15]: 1.1; Saldiuretic activity (Canis familiaris [16]): Active; Diuretic activity (Rattus norvegicus [17]): inactive
NCc1ccco1.NS(=O)(=O)c1cc(S(=O)(=O)O)c(NCc2ccco2)cc1Cl |  |  |  |  |  |  |  |  |  |  | Saldiuretic activity (Canis familiaris [18]): Active; Saldiuretic activity (Rattus norvegicus [19]): Active
CCCCSc1cc(NCc2ccco2)c(S(=O)(=O)[O-])cc1S(N)(=O)=O.[K+] | 1 | 1.06 | 2.5 | 32.8 | 1.43 | 0.35 m equiv 6hr-1 kg-1 | 3.6 | 3 | 3.6 | 2.2 | 
NCc1ccccc1.NS(=O)(=O)c1cc(S(=O)(=O)O)c(NCc2ccccc2)cc1Cl |  |  | 1.4 | 40.4 |  |  | 1.2 |  | 1.4 | 1.4 | Saluretic activity (Canis familiaris [11]): 1.65 m equiv 6hr-1 kg-1; Ratio [12]: 4.7; Saldiuretic activity (Rattus norvegicus [20]): Weak activity; Ratio [15]: 1.05; Saluretic activity (Canis familiaris [21]): 0.35 m equiv 6hr-1 kg-1; Saldiuretic activity (Canis familiaris [22]): Active; Saldiuretic activity (Canis familiaris [23]): 2.07 m equiv 6hr-1 kg-1
N.NS(=O)(=O)c1cc(S(=O)(=O)O)c(NCc2ccccc2)cc1Oc1ccccc1 |  |  | 3 | 48 |  |  | 6.9 |  | 4.9 | 2.2 | Saluretic activity (Canis familiaris [11]): 3.12 m equiv 6hr-1 kg-1; Ratio [12]: 5.9; Saluretic activity (Canis familiaris [13]): 0.53 m equiv 6hr-1 kg-1; Saldiuretic activity (Canis familiaris [24]): Active; Saldiuretic activity (Canis familiaris [14]): 3.91 m equiv 6hr-1 kg-1; Ratio [15]: 1.1; Saldiuretic activity (Rattus norvegicus [25]): Active
NS(=O)(=O)c1cc(S(=O)(=O)O)c(NCc2ccco2)cc1Oc1ccccc1 |  |  |  |  |  |  |  |  |  |  | Saldiuretic activity (Rattus norvegicus [26]): Active; Saldiuretic activity (Canis familiaris [27]): Active
CN(c1ccccc1)c1cc(NCc2ccccc2)c(S(=O)(=O)[O-])cc1S(N)(=O)=O.[Na+] | 0.9 | 6.59 | 2.6 | 71.7 | 7.34 |  | 4 | 4.4 | 3.5 | 1.4 | Saldiuretic activity (Canis familiaris [28]): Active; Saldiuretic activity (Rattus norvegicus [29]): Active; Saluretic activity (Canis familiaris [6]): 1.51 m equiv 6hr-1 kg-1
NS(=O)(=O)c1cc(S(=O)(=O)[O-])c(NCc2ccccc2)cc1S(=O)(=O)C1CCCCC1.[Na+] | 1.05 | 3.23 | 0.5 | 51 | 3.94 |  | 1.8 | 5.8 | 2 | 1.7 | Saldiuretic activity (Rattus norvegicus [30]): Active; Saldiuretic activity (Canis familiaris [31]): Weak activity; Saluretic activity (Canis familiaris [6]): 0.56 m equiv 6hr-1 kg-1
CN(c1ccccc1)c1cc(NCc2cccs2)c(S(=O)(=O)[O-])cc1S(N)(=O)=O.[Na+] | 0.95 | 5.86 | 1.8 | 70.6 | 7.03 | 1.37 mequiv kg-1 6hr-1 | 2 | 4.3 | 1.8 | 0.7 | Saldiuretic activity (Canis familiaris [28]): Active; Saldiuretic activity (Rattus norvegicus [32]): Active
CCCCS(=O)(=O)c1cc(NCc2ccco2)c(S(=O)(=O)[O-])cc1S(N)(=O)=O.[Na+] |  | 4.92 | 3.8 | 65.5 | 5.78 | 0.97 m equiv 6hr-1 kg-1 | 8.7 | 5 | 7.3 | 2.2 | Ratio [33]: 1
CN(c1ccccc1)c1cc(NCCc2ccco2)c(S(=O)(=O)[O-])cc1S(N)(=O)=O.[K+] | 1 | 4.7 | 1.2 | 59.9 | 5.81 |  | 3.2 | 4.3 | 2.2 | 2 | Saluretic activity (Canis familiaris [6]): 1.08 m equiv 6hr-1 kg-1
CN(c1ccccc1)c1cc(NCc2ccco2)c(S(=O)(=O)O)cc1S(N)(=O)=O |  |  |  |  |  |  |  |  |  |  | Saldiuretic activity (Canis familiaris [34]): Active; Saldiuretic activity (Rattus norvegicus [35]): Active
